These results are taken from ChEMBL document CHEMBL4396943, “The tetrahydroxanthone-dimer phomoxanthone A is a strong inducer of apoptosis in cisplatin-resistant solid cancer cells” (Bioorg Med Chem, 2019).

Assay [1] concerns A2780cisR. The experiment in a line: Cell cycle arrest in human A2780cisR cells assessed as accumulation at G1 phase incubated for 24 hrs by propidium iodide staining based flow cytometry (reference value: 68.7%). Format: functional.
The subject of assay [2] is A2780. The experiment in a line: Cell cycle arrest in human A2780 cells assessed as accumulation at G1 phase incubated for 24 hrs by propidium iodide staining based flow cytometry (reference value: 61.8%). It counts as functional.
For assay [3], the system named is J82. The experiment in a line: Cell cycle arrest in human J82 cells assessed as accumulation at G1 phase incubated for 24 hrs by propidium iodide staining based flow cytometry (reference value: 69.6%). Format: functional.
In assay [4] the test system is J82. In words: Cell cycle arrest in cisplatin resistant human J82 cells assessed as accumulation at G1 phase incubated for 24 hrs by propidium iodide staining based flow cytometry (reference value: 78.1%). Format: functional.
The subject of assay [5] is J82. The experiment in a line: Induction of apoptosis in cisplatin resistant human J82 cells assessed as depolarization of mitochondrial membrane potential at 20 uM incubated for 2 hrs by hoechst 33342 staining based fluorescence microscopy. Format: functional, cell-based. A digest of the protocol: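 J82CisR cells exposed 2 h, then labelled with TMRE and Hoechst 33342 for 20 min. TMRE signal imaged on a high-content fluorescence imaging platform. Untreated medium control and 20 µM CCCP positive control.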

The subject of assay [6] is J82. The experiment in a line: Induction of apoptosis in human J82 cells assessed as depolarization of mitochondrial membrane potential at 20 uM incubated for 2 hrs by hoechst 33342 staining based fluorescence microscopy. Format: functional, cell-based. A digest of the protocol:
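J82 cells treated 2 h with PXA, then labelled 20 min with TMRE plus Hoechst 33342. ΔΨm read by high-content fluorescence imaging. Untreated medium and 20 µM CCCP served as controls.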

Assay [7] relates to A2780. In words: Induction of apoptosis in human A2780 cells assessed as decrease in mitochondrial membrane potential at 20 uM incubated for 24 hrs by TMRE staining based flow cytometry. It counts as functional, cell-based. In short, it runs like this:
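Cells seeded overnight; medium switched to FBS-free just before treatment to avoid TMRE ester cleavage. Exposure 1 h, 2 h or 24 h, then TMRE staining for 20 min. Cells trypsinized, centrifuged at 4 °C and read by flow cytometry. Medium as negative control, 20 µM CCCP as positive control. […]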

Assay [8] has as its system A2780cisR. The experiment in a line: Induction of apoptosis in human A2780cisR cells assessed as decrease in mitochondrial membrane potential at 20 uM incubated for 24 hrs by TMRE staining based flow cytometry. Format: functional, cell-based. In short, it runs like this: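 Cells seeded overnight; complete medium swapped for FBS-free medium just before treatment to avoid TMRE ester cleavage. Exposure to PXA for 1 h, 2 h or 24 h. TMRE staining 20 min, cells collected by trypsinisation, ΔΨm read by flow cytometry. Medium served as negative control, 20 µM CCCP as positive control. Mean ± SEM reported.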

Active and inactive are the calls of the source. No cut-off for these calls is given here.

As to `CC(=O)O[C@H]1C(=O)[C@@]2(C)[C@H]([C@H](OC(=O)c3ccccc3)[C@]3(O)C[C@H](OC(=O)[C@H](O)[C@@H](NC(=O)c4ccccc4)c4ccccc4)C(C)=C1C3(C)C)[C@]1(OC(C)=O)CO[C@@H]1C[C@@H]2O` [PACLITAXEL], the Activity with A2780cisR [1] is reported as 21.3%; with A2780 [2] it was 22.6%; in the assay with J82 [3], 35.1%; in the assay on J82 [4], 29.1%.
For the compound `N#CC(C#N)=NNc1cccc(Cl)c1`, the outcome in the assay on J82 [5], with J82 [6], in the assay with A2780 [7] and in the assay on A2780cisR [8] was Active.
